Assay results taken from the RNAGym collection of RNA variant scans (doi:10.1126/science.aae0568).
Fewer inactive variants are shown than the library holds.

B1: tRNA (parent)
chain: GUUCCGUUGGCGUAAUGGUAACGCGUCUCCCUCCUAAGGAGAAGACUGCGGGUUCGAGUCCCGUACGGAACG

Variants of: B1
Assay: yeast fitness relative to wild type (ratio to wild type); higher = fitter; tRNA-Arg(CCU), competitive growth, 37 C, YPD
Method in brief: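 Start and end populations of a pooled competition were compared by 100-nucleotide paired-end sequencing of gene amplicons. The Saccharomyces cerevisiae strains carried tRNA-Arg(CCU) gene variants at the native genomic locus, synthesised with a 3% per-site mutation rate at 69 sites, and competed in YPD at 37°C for 24 hours in six parallel replicates. Darwinian fitness relative to wild type was based on the change in genotype frequencies. Genotypes required ≥ 100 starting reads, and estimates < 0.5 were set to 0.5.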

Row | Variant | yeast fitness
1 | C24A G48C | 0.621
2 | C24G U35A G48C | ≤ 0.5
3 | C24A G56C C61G | ≤ 0.5
4 | C24G C33U A70G | ≤ 0.5
5 | C24U A36G U64A | 0.595
6 | C24G C33G U53C C55U | 0.567
7 | C24G C46A | 0.937
8 | C24G C46U | 0.654
9 | C24A G51A C60U G67A | ≤ 0.5
10 | C24U C27G | 0.602
11 | C24U A45U A65G | 0.623
12 | C24G A70C | 0.666
13 | C24G U26A C33U U54A | 0.609
14 | C24G A36C | 0.531
15 | C24G A36U | ≤ 0.5
16 | C24U A37U A43U | 0.646
17 | C24G C55U G67C | ≤ 0.5
18 | C24A U28C C61A | ≤ 0.5
19 | C24G C49U C55G | ≤ 0.5
20 | C24A C27G C61U | 0.575
21 | C24A A45G C61U | ≤ 0.5
22 | C24G G25C C30G U32C G67C | ≤ 0.5
23 | C24G U54G C55G C62U | ≤ 0.5
24 | C24G C27U A37G | 0.536

Row | Variant | yeast fitness
25 | C24G C33U C61A A69U | ≤ 0.5
26 | C24A U54C | 0.634
27 | C24A U26G C61U | ≤ 0.5
28 | C24U A57G A65U | 0.513
29 | C24A G68U | 0.654
30 | C24G G50A C55G | ≤ 0.5
31 | C24U A57G C60U G68C | ≤ 0.5
32 | C24A C61U G67A | ≤ 0.5
33 | C24U A40G | 0.72
34 | C24A A43U G50A G67A | ≤ 0.5
35 | C24G C31G A36G G44A A69G | ≤ 0.5
36 | C24A C33A C46U C60G | ≤ 0.5
37 | C24G C30G G39A G52A C55U | ≤ 0.5
38 | C24U A45C C49U | 0.791
39 | C24G U26C | 0.688
40 | C24G A36C A57C A69U A70C | ≤ 0.5
41 | C24G C34G A69U | ≤ 0.5
42 | C24G A36C A40G A45U | ≤ 0.5
43 | C24A C27G C29A A70G | ≤ 0.5
44 | C24G G63A | 0.554
45 | C24A C30U A65G C66U | ≤ 0.5
46 | C24A C33A C49U A69U | ≤ 0.5
47 | C24U A43G C60A | ≤ 0.5
48 | C24G C27U A40U U59C G68A | 0.582

Row | Variant | yeast fitness
49 | C24G U28G C29G U35G U47A | 0.606
50 | C24G C30A G44C U47C U59A A69C A70C | 0.884
51 | C24G C33G A36C A37C A42C A65U | ≤ 0.5
52 | C24U A45G | 1.03
53 | C24U A42G C49G C61G | 0.627
54 | C24A C33A A37U G50C C61U | ≤ 0.5
55 | C24G A36G A57C C61U | ≤ 0.5
56 | C24G A43G | 0.573
57 | C24A G48A U53G G67C | ≤ 0.5
58 | C24G C29A C30U G50A C62U | ≤ 0.5
59 | C24A C33A C49U U54G G56A | ≤ 0.5
60 | C24A C62U A70U | 0.543
61 | C24A C62U A70C | ≤ 0.5
62 | C24G G39A | 0.643
63 | C24U A42G G50A | ≤ 0.5
64 | C24G C27U C33U G52C A65G | ≤ 0.5
65 | C24U A37G | 0.708
66 | C24G C30U C61G | ≤ 0.5
67 | C24A C33A | 0.587
68 | C24A C33U | 0.601
69 | C24A C33G | 0.705
70 | C24A G48A U53G | ≤ 0.5
71 | C24G C31G A43U | 0.596
72 | C24G C66U A69C | ≤ 0.5

Row | Variant | yeast fitness
73 | C24G C31U C33G | ≤ 0.5
74 | C24U A45C C49G A69C | ≤ 0.5
75 | C24G C31A C33U U35A A57G | 0.529
76 | C24A C31U | 0.754
77 | C24A C31A | 0.603
78 | C24A C31G | 0.625
79 | C24G C29A A43U A57G G68C | ≤ 0.5
80 | C24U A40C G68C | 0.502
81 | C24A C49U | 0.614
82 | C24G C30A U47C G63A | ≤ 0.5
83 | C24G A36C C55U | ≤ 0.5
84 | C24G G56C U59C | ≤ 0.5
85 | C24G A45U G67A | ≤ 0.5
86 | C24U A42U A43C A57C C60A | 0.637
87 | C24G C27U C33U G50C | ≤ 0.5
88 | C24G C27U C33U G50A | ≤ 0.5
89 | C24A A45G C61G C62U | 0.543
90 | C24G A37C A57U | ≤ 0.5
91 | C24G C33U A37U C49G U64C | ≤ 0.5
92 | C24A C27G U53C C55U | ≤ 0.5
93 | C24G C29U G51C | 0.576
94 | C24G G50A A57G | ≤ 0.5
95 | C24G U54C G68C | ≤ 0.5
96 | C24G C33G G51A U53A G56A G67C | 0.541

Row | Variant | yeast fitness
97 | C24G C49A | ≤ 0.5
98 | C24G A37G C61U | ≤ 0.5
99 | C24U A65U | 0.894
100 | C24U A65G | 0.924
101 | C24G G48C A57G G68C | ≤ 0.5
102 | C24U A42U G51C | ≤ 0.5
103 | C24U A37C G50C | 0.547
104 | C24U A69G | 0.998
105 | C24G A36G A45G A65U | ≤ 0.5
106 | C24G A36C U54G | ≤ 0.5
107 | C24G U64A A70C | ≤ 0.5
108 | C24A A65U | 0.549
109 | C24A A65G | 0.654
110 | C24G G39C C60U A65U | ≤ 0.5
111 | C24U A36C A45C C55U A70U | ≤ 0.5
112 | C24U A45C G58C | 0.554
113 | C24U A36U C55G A57G G63C | ≤ 0.5
114 | C24G C31U C55A | ≤ 0.5
115 | C24A C66G | 0.548
116 | C24G C33U U47G | ≤ 0.5
117 | C24A G44C C49A C60U A69C | 0.599
118 | C24G U28C A43U C60A | ≤ 0.5
119 | C24G C27U C62U A70U | ≤ 0.5
120 | C24U A40C G52C G67A | ≤ 0.5

Row | Variant | yeast fitness
121 | C24A G48C A70U | ≤ 0.5
122 | C24A G56A | 0.711
123 | C24A U59C | 0.553
124 | C24A G67A | 0.709
125 | C24A G67U | 0.669
126 | C24A G67C | 0.74
127 | C24G A36G A45G | ≤ 0.5
128 | C24G G52C | ≤ 0.5
129 | C24G G52A | 0.566
130 | C24G A42U | 0.559
131 | C24A U26A | 0.57
132 | C24G U28C | 0.508
133 | C24G C27A A45C C62G C66U | ≤ 0.5
134 | C24G G25C C66A | ≤ 0.5
135 | C24U A36G G58C C66G G68A | 0.569
136 | C24A U26G A43C C60U C62G G63A C66G A69G | ≤ 0.5
137 | C24G G50C | 0.543
138 | C24G G50A | 0.616
139 | C24G A43C C46G U53G C61U | ≤ 0.5
140 | C24G C34G U53A | 0.552
141 | C24A A43G G63U U64A | ≤ 0.5
142 | C24G C29A G50C A57C | ≤ 0.5
143 | C24A C60G | 0.51
144 | C24G C34U U35A A65U | 0.578

Row | Variant | yeast fitness
145 | C24A C61A G67A | ≤ 0.5
146 | C24G A42U C49U | ≤ 0.5
147 | C24G G25C C30G U32C A70C | 0.533
148 | C24A C30U A45G U54C A57U C62U | 0.548
149 | C24G A40G A43G | ≤ 0.5
150 | C24G C30G C31U U35A A36U G44A G63C | 0.86
151 | C24G C30G G39A | 0.593
152 | C24G U26A C46A G58C | ≤ 0.5
153 | C24G U28G C33U A42U G50A | ≤ 0.5
154 | C24G U28C G50C | ≤ 0.5
155 | C24G A43G C49U C55G | 0.643
156 | C24G U59G A65U | 0.659
157 | C24G A37G G67C | 0.549
158 | C24G A36C C49U A70C | ≤ 0.5
159 | C24G A45C | 0.629
160 | C24G A45U | 0.557
161 | C24G A45G | 0.637
162 | C24A U26A C31A | 0.544
163 | C24A A43U A45C | ≤ 0.5
164 | C24U A70G | 0.887
165 | C24A C30U A45G | ≤ 0.5
166 | C24A U26G A43C U64C | ≤ 0.5
167 | C24U A43G | 1.02
